Screens as filed in PubChem.
Hits are enriched below; roughly 1.8% of the tested compounds scored in any of these assays.
SIAE primary: human SIAE inhibitors, primary screen, biochemical, fluorescence polarization, FP-Rh probe, 1536-well HTS; Sialate O-acetylesterase (Homo sapiens), Q9HAT2; SIAE FP-Rh probe binding; inhibition, % at 9.66 µM; actives 0.69% (n = 370,000); AID 1053197, 2014;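 active = inhibition above a cutoff: mean of compounds within the control limits plus 3 SD of those, cut at about 17% in these data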;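 also: 0% = plate median of compound wells and 100% = probe without SIAE protein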
TCR CD3 inh: inhibitors of human TCR-CD3 interaction, primary screen, biochemical, fluorescence, TAMRA-labeled TCR probe | T-cell receptor (TCR) | inhibition, % at 9.4 µM | actives 0.37% (n = 360,000); in the data active = inhibition above about 19%;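 also: recombinant mutant TCR 2C K166C tagged with TAMRA read by polarization; 0% = receptor in buffer alone and 100% = receptor with positive control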
PME-1 inh: PME-1 inhibitors via competitive probe labeling, primary screen, biochemical, fluorescence polarization, FP-Rh probe, HTS. inhibition, % at 5.9 µM. recombinant PME-1. Protein phosphatase methylesterase 1 (Homo sapiens), Q9Y570. AID 2130, 2009. actives 0.53% (n = 320,000);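 active = inhibition above the campaign mean of all compounds plus 3 SD, cut at about 26% in these data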;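 also: competitive labeling of PME-1 active site by serine hydrolase directed probe; 0% = PME-1 with DMSO and 100% = wells lacking PME-1 enzyme; inhibitors block probe labeling so polarization falls and inhibition rises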
mABHD4 FP: ABHD4 inhibitors, primary screen, biochemical, fluorescence polarization, mouse; inhibition, % at 8.92 µM; AID 720543, 2013; actives 0.54% (n = 370,000); purified mABHD4, FP-Rh probe fluorescence polarization;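 active = inhibition exceeding the mean over every tested compound plus 3 SD, cut at about 30% in these data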;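 also: 0% = plate median of compound wells and 100% = S159A mutant with DMSO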
Target sequence (Q8VD66 whole entry, looked up): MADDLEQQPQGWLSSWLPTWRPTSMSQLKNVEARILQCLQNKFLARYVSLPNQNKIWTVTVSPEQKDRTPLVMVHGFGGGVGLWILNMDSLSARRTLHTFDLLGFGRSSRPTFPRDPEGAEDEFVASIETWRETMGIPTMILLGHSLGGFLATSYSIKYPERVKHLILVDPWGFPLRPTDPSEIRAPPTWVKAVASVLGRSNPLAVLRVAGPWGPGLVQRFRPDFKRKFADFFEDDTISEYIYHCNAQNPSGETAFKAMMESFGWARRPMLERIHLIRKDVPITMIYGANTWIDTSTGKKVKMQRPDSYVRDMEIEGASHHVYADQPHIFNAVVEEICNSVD
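Test system: mABHD4 protein | Buffer or medium: HEPES pH 7.0 buffer, 150 mM NaCl, 0.01% Pluronic F-127 | Probe or stimulus: FP-Rh fluorescent activity-based probe, added after compound pre-incubation | Timing: Pre-incubation 45 min, probe exposure 60 min, at 25 °C | Technique: Fluorescence polarization, excitation 525 nm, emission 598 nm, BODIPY TMR filters | Repeats: Single well per compound (singlicate)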
Fam108B counter: mouse Fam108B serine hydrolase inhibitors, primary screen, counter-screen for RBBP9 inhibitor project, biochemical, fluorescence polarization | recombinant Fam108B, FP-Rh probe fluorescence polarization | actives 0.33% (n = 300,000) | AID 1947, 2009 | inhibition, % at 9.51 µM;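 active = inhibition above the screen mean inhibition plus 3 SD, computed separately per campaign, cut at about 18% in these data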;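 also: inhibitors lower polarization as less probe binds the enzyme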
HTRA1 inh: HTRA1 serine protease inhibitors, primary screen, biochemical, fluorescence polarization, HTS; inhibition, % at 5.96 µM; actives 0.5% (n = 340,000); Q92743; recombinant HTRA1, FP-rhodamine activity-based probe; in the data active = inhibition above about 36%;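 also: 0% = enzyme with DMSO and 100% = wells lacking enzyme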
Fam108b confirm: mouse Fam108b serine hydrolase inhibitors, confirmation, counter-screen for RBBP9 inhibitor project, biochemical, fluorescence polarization, triplicate; shares compounds with Fam108B counter; AID 1978, 2009; inhibition, % at 9.51 µM; recombinant Fam108b, FP-Rh probe fluorescence polarization; actives 44% (n = 930);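 active = inhibition above a limit from the primary screen, the mean over all compounds plus 3 SD, cut at about 19% in these data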;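 also: 0% = median of active Fam108b wells and 100% = catalytically dead S170A mutant; inhibitors free the probe so polarization falls as inhibition rises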
Fam108b inh: inhibition of mouse Fam108b by HTS hits, late-stage follow-up, biochemical, gel-based ABPP, soluble recombinant form; fluorophosphonate probe; actives 44% (n = 260); inhibition, % at 20 µM; shares compounds with Fam108B counter; in the data active = inhibition above about 40%
Active calls of the source: *; . = no result shown.

SMILES	SIAE primary	TCR CD3 inh	PME-1 inh	mABHD4 FP	Fam108B counter	HTRA1 inh	Fam108b confirm	others
CN1C(=O)/C(=C/c2ccc(C(=O)Nc3ccc(O)cc3C(=O)O)cc2)SC1=S	-11	-1	35*	15	19*	2	-12
COC(=O)[C@@]1(C(C)C)N=C(c2cc(OC)c(OC)c(OC)c2)[C@]2(O1)C(=O)N(Cc1cn(Cc3ccccc3)nn1)c1ccc(F)cc12	-1	.	.	6	.	.	.
COc1cccc(C=NNc2nc(Nc3ccc([N+](=O)[O-])cc3)nc(N3CCCC3)n2)c1O	.	.	.	.	.	.	.	Fam108b inh=90*
CC(=O)c1ccc(S(=O)(=O)N(C)CC(=O)Nc2cccc(S(=O)(=O)N3CCCC3)c2)cc1	-1	7	.	-4	.	-4	.
COCCn1c(N)c(N(Cc2ccccc2)C(=O)COc2ccc(F)cc2Cl)c(=O)[nH]c1=O	9	3	6	4	-5	5	.
CC1(C)C=Cc2ccc(O)c(C(=O)/C=C/c3ccccc3)c2O1	16	.	.	11	.	.	.
Cc1[nH]c2ccccc2c1/C=N/Nc1nc(Nc2ccc(F)cc2)nc(N2CCOCC2)n1	-3	2	19	3	22*	3	7
CCC(=O)Nc1ccc2ccccc2c1	6	-2	1	0	-1	-1	.
C=CCn1nc(C(=O)Nc2ccc(OC)cc2)cc1-c1sc(NC(=O)c2ccccc2)nc1C	-26	2	.	-38	.	.	.
CC1CCC(NC(=O)c2cccc(S(=O)(=O)N3CCOCC3)c2)CC1 (configuration not stated)	5	1	.	-2	.	-2	.
CCOc1ccc(C(=O)N/N=C(/C)C2C(=O)c3ccccc3C2=O)cc1	4	9	-3	10	3	10	.
Cc1cccc(N=Cc2nc(-c3ccccc3Br)oc2O)n1	.	.	.	.	.	.	.	Fam108b inh=50*
CCOC(=O)Cc1csc(NC(=O)c2sc3nc4c(C)cc(C)cc4cc3c2N)n1	0	-8	86*	-3	23*	-1	4
NC(=O)C1CCN(c2nc(-c3ccc(Oc4ccccc4)cc3)cs2)CC1	3	.	.	6	.	.	.
COC(=O)C1CN(Cc2ccc(OC)cc2)CCS(=O)(=O)N1Cc1ccc(C(F)(F)F)cc1 (configuration not stated)	2	.	.	-11	.	.	.
Fc1ccc(-c2nc(-c3cccs3)[nH]c2-c2ccc(F)cc2)cc1	15	3	15	4	19*	3	6
CCOc1cc(/C=C2\C(=O)N(c3ccc(C(N)=O)cc3)N=C2C)ccc1OC(=O)c1cccs1	.	.	9	.	20*	22	8
O=C(c1cccc(Oc2ccccc2)c1)N1CCC(Oc2cccnc2)CC1	6	.	.	-1	.	.	.
O=C(O)CCCN1C(=O)/C(=C\c2ccc(-c3nc4ccccc4s3)o2)SC1=S	-2	1	-5	29	20*	-7	11
O=C(O)c1ccccc1N/N=C/c1cc(Br)cc(Br)c1O	1	-2	49*	23	27*	-3	19*
O=C(CCCN1C(=O)c2cccc3cccc(c23)C1=O)NCc1cccs1	12	3	1	7	22*	2	27*
O=[N+]([O-])c1ccc(-c2nc(-c3cccs3)c(-c3cccs3)[nH]2)cc1	14	-12	42*	-19	24*	11	20*
O=C(O)C1Nc2ccc(OC(F)(F)F)cc2C2C=CCC12 (configuration not stated)	.	.	6	.	22*	.	4
COc1cc(/C=C2/C(=O)NN(c3cccc(C)c3)C2=O)cc([N+](=O)[O-])c1O	1	5	6	28	83*	26	6
COc1cccc(C(=O)OCC(=O)NCCC2=CCCCC2)c1	-4	7	.	0	.	-10	.
SMILES	SIAE primary	TCR CD3 inh	PME-1 inh	mABHD4 FP	Fam108B counter	HTRA1 inh	Fam108b confirm	others
O=C(c1cc2ncc(Br)cn2n1)N1CCN(C(=O)c2ccco2)CC1	.	.	1	.	19*	8	-7
Cn1c(=N)n(CC(=O)c2ccc(Cl)c(Cl)c2)c2ccccc21	4	0	19	5	21*	-30	6
Cc1cccc(N(O)C(=O)Nc2cccc(Cl)c2)c1	6	-1	.	-3	.	4	.
O=C(N/N=C/c1c[nH]c2ccccc12)c1ccn(Cc2ccc(Cl)cc2Cl)n1	5	1	17	8	21*	-1	0
COCCNC(=O)C1(C)CCCN(Cc2cc(C)ccc2C)C1 (configuration not stated)	-1	-1	.	2	.	.	.
CCNC(=O)N(C)[C@H]1C[C@H]2c3[nH]c4cccc(-c5ccc6c(c5)OCO6)c4c3CCN2C[C@H]1[C@H](C)O	9	.	.	1	.	.	.
CCOC(=O)/C(=N/Nc1ccccc1)c1csc(Nc2ccccc2)n1	9	-8	10	10	22*	27	-7
O=C(CN1C(=O)S/C(=C\c2cc(Cl)c(O)c(Cl)c2)C1=O)Nc1ccccc1	3	7	23	22	23*	6	19*
CS(=O)(=O)N(Cc1ccc(Cl)cc1)c1ccc(C(=O)NCC2CCCO2)cc1 (configuration not stated)	-4	-11	3	1	1	2	.
COC(=O)C[C@@H]1CC[C@@H]2[C@H](COc3ccc(NC(=O)c4ccc(F)c(F)c4)cc3C(=O)N2C)O1	9	.	.	6	.	.	.
CCOC(=O)c1c(C)[nH]c(C(=O)N/N=C\c2ccccc2O)c1C	15	1	4	-6	19*	-4	-10
COc1ccc(Nc2ncnc3c2cnn3-c2ccccc2)cc1OC	-6	6	5	5	3	2	.
O=C(NCCc1ccc(Cl)cc1)C1CCCN1C(=O)Nc1ccccc1 (configuration not stated)	-8	-3	4	0	31*	4	3
Cc1ccc(/C=C2\SC(=S)N(CCC(=O)NNC(=O)c3ccc(O)cc3)C2=O)cc1	-213	0	-193	-44	-105	-116	.
